From ChEMBL document CHEMBL1152565, “Furo[3',2':3,4]naphtho[1,2-d]imidazole derivatives as potential inhibitors of inflammatory factors in sepsis” (Bioorg Med Chem, 2009)
Active and inactive are the calls of the source. No cut-off for these calls is given here.

Columns and labels:
[1] = Antiinflammatory activity against Sprague-Dawley rat neutrophils assessed as inhibition of fMLP/cytochalasin B-induced lysozyme release; type: functional, cell-based; details: Neutrophil
Method in brief: (§1)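 Rat (Sprague-Dawley) peripheral blood neutrophils incubated with test compound 5 min at 37 °C, then stimulated with fMLP (0.3 μM)/cytochalasin B (5 μg/ml) for 45 min. β-Glucuronidase and lysozyme measured in supernatant. Compound stocks in DMSO; final DMSO <0.5% (v/v). Means ± SE of at least three separate experiments.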

[2] = Antiinflammatory activity against Sprague-Dawley rat neutrophils assessed as inhibition of fMLP/cytochalasin B-induced beta-glucuronidase release; type: functional, cell-based; details: Neutrophil; method in brief: as §1
Neutrophil = experiment: Inhibition of fMLP-induced superoxide generation in Sprague-Dawley rat neutrophils; type: functional, cell-based
Method in brief: (§2)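 Sprague-Dawley rat peripheral blood neutrophils preincubated with compound 5 min at 37 °C, then stimulated 30 min with fMLP (0.3 μM)/CB (5 μg/mL) or PMA (3 nM) in presence of cytochrome c. Superoxide quantified as superoxide dismutase-inhibitable cytochrome c reduction. Final DMSO <0.5% (v/v). IC50 as means ± SE, at least three separate experiments.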

Rattus norvegicus [3] = organism: Rattus norvegicus; experiment: Inhibition of PMA-induced superoxide generation in Sprague-Dawley rat neutrophils; type: functional; details: Neutrophil; method in brief: as §2
RAW264.7 [4] = experiment: Inhibition of LPS-induced nitric oxide accumulation in mouse RAW264.7 cells; type: functional, cell-based
Method in brief: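 RAW 264.7 macrophages grown in DMEM with 5% FBS at 37 °C, 5% CO2, and stimulated with LPS. Nitrite accumulated in medium read with Griess reagent (sulfanilamide/N-(1-naphthyl)ethylenediamine in phosphoric acid, 5 min) at OD550 against sodium nitrite standard in culture medium. IC50 as means ± SE of at least three experiments.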

RAW264.7 [5] = experiment: Cytotoxicity against mouse RAW264.7 cells up to 10 uM after 24 hrs by methylene blue assay; type: cell-based; details: raw264.7, 24 h
Method in brief: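 RAW 264.7 cells seeded at 2×10^5 cells/well, given LPS plus various compound concentrations for 24 h. Stained with 1% methylene blue for 40 min, washed, dye released with 1% sarcosyl for 4 h, absorbance read at 570 nm. LPS-treated cells without compound set as 100% survival.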

RAW264.7 [6] = experiment: Inhibition of LPS-induced iNOS protein expression in mouse RAW264.7 cells after 2 hrs by Western blot; type: functional, cell-based
Method in brief: (§3)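 RAW 264.7 cells (5×10^5 cells/well) pretreated with compound 2 h, then stimulated with LPS 0.1 μg/mL for 24 h. Lysed in RIPA buffer, protein measured by Bradford, 15 μg run on 8% SDS–PAGE and immunoblotted for iNOS with ECL detection. Bands quantified densitometrically relative to β-actin.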

RAW264.7 [7] = experiment: Inhibition of LPS-induced iNOS protein expression in mouse RAW264.7 cells at 5 uM after 2 hrs by Western blot; type: functional, cell-based; method in brief: as §3
Rattus norvegicus [8] = experiment: Inhibition of iNOS mRNA expressing in cecal ligation and puncture Sprague-Dawley rat model at 10 mg/kg, ip treated 1 hr before surgery measured after 24 hrs of surgery by PCR amplification; type: functional; details: route intraperitoneal
Method in brief: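 Sprague-Dawley rats aged 6–8 weeks, 3–4 per group, given compound or hydrocortisone 10 mg/kg by intraperitoneal injection 1 h before cecal ligation and puncture. Resuscitated with 1 mL normal saline after surgery; sham animals handled identically. Lung tissue collected 24 h post-surgery; iNOS mRNA band intensities normalized to GAPDH.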

Rattus norvegicus [9] = experiment: Inhibition of sepsis-induced PGE2 production in cecal ligation and puncture Sprague-Dawley rat model serum at 10 mg/kg, ip treated 1 hr before surgery measured after 24 hrs of surgery by ELISA; type: functional; details: route intraperitoneal
Method in brief: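 Sprague-Dawley rats aged 6–8 weeks (3–4 per group) pretreated intraperitoneally with 10 mg/kg compound or hydrocortisone 1 h before cecal ligation and puncture, saline-resuscitated after. Blood taken from portal vein 24 h post-surgery, centrifuged 3000 rpm 20 min, serum stored at -70 °C. PGE2 measured by ELISA; average of three independent studies.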

IC50 [1]	IC50 [2]	IC50 (Neutrophil)	IC50 (Rattus norvegicus [3])	IC50 (RAW264.7 [4])	Structure (SMILES)	Activity (RAW264.7 [5])	inhibition (RAW264.7 [6])	inhibition (RAW264.7 [7])	inhibition in vivo at 10 mg/kg (Rattus norvegicus [8])	inhibition in vivo at 10 mg/kg (Rattus norvegicus [9])
16.3 µM	11.4 µM	> 30 µM	> 30 µM	> 10 µM	c1ccc(-c2nc3c4ccccc4c4occc4c3[nH]2)cc1	–	–	–	–	–
19.5 µM	11.3 µM	> 30 µM	> 30 µM	11.9 µM	c1coc(-c2nc3c4ccccc4c4occc4c3[nH]2)c1	Non-toxic	Dose-dependent effect	–	–	–
11.9 µM	12.5 µM	–	–	–	CN1CCN(CCCN2c3ccccc3Sc3ccc(C(F)(F)F)cc32)CC1 [TRIFLUOPERAZINE]	–	–	–	–	–
> 10 µM	> 10 µM	> 30 µM	> 30 µM	> 10 µM	O=[N+]([O-])c1ccc(-c2nc3c4ccccc4c4occc4c3[nH]2)cc1	–	–	–	–	–
> 30 µM	> 30 µM	> 30 µM	> 30 µM	1.3 µM	O=[N+]([O-])c1ccc(/C=C/c2nc3c4ccccc4c4occc4c3[nH]2)o1	Non-toxic	Dose-dependent effect	Active	30%	150%
> 30 µM	> 30 µM	> 30 µM	> 30 µM	1.5 µM	O=[N+]([O-])c1ccc(-c2nc3c4ccccc4c4occc4c3[nH]2)o1	Non-toxic	Dose-dependent effect	–	–	–
> 30 µM	> 30 µM	> 30 µM	> 30 µM	> 30 µM	c1ccc2c(c1)c1nc[nH]c1c1ccoc21	–	–	–	–	–
–	–	–	–	2.7 µM	CC(=N)NCc1cccc(CN)c1 [1400W]	–	–	–	–	–
7.4 µM	5 µM	> 30 µM	> 30 µM	> 10 µM	O=Cc1ccc(-c2nc3c4ccccc4c4occc4c3[nH]2)cc1	–	–	–	–	–

Structure (SMILES)	IC50 [1]	IC50 [2]	IC50 (Neutrophil)	IC50 (Rattus norvegicus [3])	IC50 (RAW264.7 [4])	Activity (RAW264.7 [5])	inhibition (RAW264.7 [6])	inhibition (RAW264.7 [7])	inhibition in vivo at 10 mg/kg (Rattus norvegicus [8])	inhibition in vivo at 10 mg/kg (Rattus norvegicus [9])
c1ccc2c(c1)[I+]c1ccccc1-2 [DIPHENYLENEIODONIUM CHLORIDE]	–	–	5.2 µM	4.3 µM	–	–	–	–	–	–
